NR2F2 inh = NR2F2 transcriptional activity inhibitors, primary screen, cell-based, luciferase reporter, HEK293T, luminescence | AID 686940, 2013 | COUP transcription factor 2 (Homo sapiens), P24468 | 370,000 tested, 0.7% active | HEK293T NGFI-A luciferase reporter | inhibition, % at 8.6 µM;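 active means inhibition above a per-plate cutoff, mean inhibition of test wells between control levels plus 3 SD, cut at about 38% in these data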;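 further: cells cotransfected with COUP-TFII expression vector driving the NGFI-A reporter; 0% = median of COUP-TF2 test wells and 100% = reporter-only cells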
NR2E3 ag-1 = inhibitors of NR2E3-RetCOR corepressor binding, primary screen, NR2E3 agonist project, biochemical, TR-FRET, GST-NR2E3, biotin-RetCOR | Photoreceptor-specific nuclear receptor (Homo sapiens), Q9Y5X4 | 1536-well | inhibition of corepressor binding, % at 4.78 µM | 320,000 tested, 0.12% active | AID 2300, 2010;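 active means percent inhibition above the cutoff of mean plus 3 SD of all tested compounds, set per screening campaign, cut at about 20% in these data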;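 further: 0% = DMSO wells and 100% = biotin wells as full block of FRET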
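system = GST-tagged NR2E3 plus biotinylated RetCOR corepressor | input = 1.35 nM GST-NR2E3 | also added = 7 nM biotin-RetCOR | schedule = 5 h incubation at 4 °C | measured by = TR-FRET with europium anti-GST and streptavidin-D2, 340 nm excitation | read-out = percent loss of FRET ratio relative to control wells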
NR2E3 ag-2 = NR2E3 agonists in two-hybrid cells, primary screen, cell-based, luminescence, CHO-S, Gal4-NCOR/VP16-NR2E3 | 360,000 tested, 0.35% active | inhibition of corepressor binding, % at 3.98 µM | AID 602229, 2012 | Photoreceptor-specific nuclear receptor (Homo sapiens), Q9Y5X4 | luciferase;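 active means inhibition above the mean of all tested compounds plus 3 SD, cut at about 70% in these data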;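 further: 0% = DMSO with NR2E3 transfected cells and 100% = cells lacking NR2E3 construct; higher means lower luciferase signal from less NR2E3 corepressor binding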
GalR3 antag = GalR3 antagonists in HEK293 cells, primary screen, cell-based, fluorescence readout. Galanin receptor type 3 (Homo sapiens), O60755. HEK293 GalR3-CNG cAMP membrane potential fluorescence; galR3 body fused to GalR1 C-terminus. inhibition, % at 3 µM. 360,000 tested, 0.44% active;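 active means inhibition above the screen-wide average plus 3 SD, cut at about 13% in these data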;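 further: forskolin and galanin both at EC90 stimulate the cells; cAMP rise reported by CNG channel membrane potential dye signal; 0% = forskolin plus galanin with DMSO and 100% = forskolin alone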
CHT inh = inhibitors of human choline transporter CHT | High affinity choline transporter 1 (Homo sapiens), Q9GZV3 | 310,000 tested, 0.86% active | B-score at 10 µM | AID 488975, 2010 | CHT-expressing cells, membrane potential dye, choline response; stronger effect = lower value;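 active means B-score over 3 SD under the library average, and starting fluorescence ratio not unusually high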;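 further: choline stimulus applied at its EC90 after an EC20 pre-addition; B-score computed on integrated fluorescence ratio after choline addition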
Target sequence (Q9GZV3 whole entry, looked up): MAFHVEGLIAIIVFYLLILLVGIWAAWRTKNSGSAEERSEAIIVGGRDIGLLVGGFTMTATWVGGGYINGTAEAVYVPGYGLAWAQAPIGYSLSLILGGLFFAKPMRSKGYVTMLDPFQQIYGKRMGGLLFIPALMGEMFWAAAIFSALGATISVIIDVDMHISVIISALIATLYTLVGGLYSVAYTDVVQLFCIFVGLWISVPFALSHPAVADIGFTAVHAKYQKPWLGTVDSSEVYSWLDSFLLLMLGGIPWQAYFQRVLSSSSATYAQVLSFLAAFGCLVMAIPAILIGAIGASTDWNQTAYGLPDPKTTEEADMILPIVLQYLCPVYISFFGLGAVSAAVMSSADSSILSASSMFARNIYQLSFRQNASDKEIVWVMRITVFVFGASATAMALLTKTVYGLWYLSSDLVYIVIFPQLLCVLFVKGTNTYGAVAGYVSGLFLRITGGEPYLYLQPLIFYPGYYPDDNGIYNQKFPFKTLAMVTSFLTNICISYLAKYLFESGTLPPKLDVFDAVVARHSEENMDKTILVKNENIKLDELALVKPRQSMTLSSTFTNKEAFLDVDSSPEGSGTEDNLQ
CHT PAM = CHT positive allosteric modulators, primary screen, cell-based, membrane potential dye, choline EC20. AID 488977, 2010. B-score at 10 µM. 310,000 tested, 0.49% active. CHT-expressing cells; stronger effect = higher value; LV-AA mutant CHT in HEK293 cells;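 active means initial fluorescence not abnormally high and integrated response B-score, plate-corrected, over 3 SD above library mean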
CHT inh conf = CHT inhibitors, confirmation, cell-based, membrane potential dye, duplicate; shares compounds with CHT inh; CHT-expressing cells, choline membrane potential dye; LV-to-AA substituted CHT, HEK293 cells; CHT activity remaining % of control (stronger effect = lower value), % at 10 µM; 2,400 tested, 70% active; AID 493221, 2011;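 active means choline transporter activity left, mean of duplicates at 10 µM, below buffer-only control mean minus 3 SD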;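 further: depolarization triggered by choline at its EC90 following an EC20 pre-addition; 0% = hemicholinium-3 full block and 100% = buffer-only control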
HEK293 CHT ctr = membrane potential effects in parental HEK293, counter-screen for CHT inhibitor project, cell-based, membrane potential dye; shares compounds with CHT inh; choline response; active = decrease or increase beyond buffer ±3SD; membrane potential ratio readout (active if shifted either direction beyond buffer ±3SD; no single direction) at 10 µM; 2,400 tested, 4% active; AID 493222, 2011;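 further: parental cells lack the transporter so any hit is non-specific; ratio is peak minus trough fluorescence over baseline after EC90 choline challenge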
Numbers without * were called inactive. The list is not random: actives were taken first. Their share in the collection is about 2.3%.

Results for Cc1ccc(CNC(=O)Cn2nnc(C(=O)Nc3cccc(C)c3C)c2N)cc1 ?
NR2F2 inh: -2; NR2E3 ag-1: 2; NR2E3 ag-2: -43; GalR3 antag: -9; CHT inh: inactive; CHT PAM: inactive

Results for O=C(COCc1ccccc1)N1CCC(Oc2cccnc2)CC1 ?
NR2F2 inh: -18

Results for CCN1C(=O)Nc2cccc3cccc1c23 ?
NR2F2 inh: -78; NR2E3 ag-1: -5; NR2E3 ag-2: -72; GalR3 antag: 7; CHT inh: inactive; CHT PAM: inactive

What do the screens show for `COc1ccc(CN(CCN2CCOCC2)C(=O)c2ccc(F)cc2F)cc1OC`?
NR2F2 inh: -23

What do the screens show for `CC1CCCN(S(=O)(=O)c2cc(C(=O)NCc3ccco3)ccc2Cl)C1` (stereo not given)?
NR2F2 inh: 19; NR2E3 ag-2: -6; GalR3 antag: -7

Results for Cc1nc(-c2ccc(NC(=O)c3ccccc3)cc2)cs1 ?
NR2F2 inh: -2; NR2E3 ag-1: 3; NR2E3 ag-2: -125; GalR3 antag: -5; CHT inh: inactive; CHT PAM: inactive

What do the screens show for `CC(=O)Nc1ccc(NC(=O)c2ccccc2Sc2ccc([N+](=O)[O-])cc2Cl)cc1`?
NR2F2 inh: -2; NR2E3 ag-1: 2; NR2E3 ag-2: -23; GalR3 antag: 1; CHT inh: inactive; CHT PAM: inactive

Results for Cc1c(CCOC(=O)c2cccc([N+](=O)[O-])c2)sc[n+]1CC(=O)c1ccccc1 ?
NR2F2 inh: 7; NR2E3 ag-1: 8; NR2E3 ag-2: 3; GalR3 antag: -7; CHT inh: inactive; CHT PAM: inactive

Results for COCCNc1c2c(nc3c(-c4ccccc4)c(C)nn13)CCCC2 ?
NR2F2 inh: 9; NR2E3 ag-1: 6; NR2E3 ag-2: 13; GalR3 antag: -6; CHT inh: -9*; CHT PAM: inactive; CHT inh conf: 66%*; HEK293 CHT ctr: inactive

What do the screens show for `CCOc1ccc(/C=C2\SC(=S)N(NS(=O)(=O)c3ccc(C)cc3)C2=O)cc1OC`?
NR2F2 inh: 10; NR2E3 ag-1: -4; NR2E3 ag-2: -8; GalR3 antag: -1; CHT inh: -6.1*; CHT PAM: inactive; CHT inh conf: 60%*; HEK293 CHT ctr: inactive

How did O=C(COC(=O)CCCSc1nc2ccccc2[nH]1)NC(=O)NC1CCCC1 do in these assays?
NR2F2 inh: -7; NR2E3 ag-1: 3; NR2E3 ag-2: 23; GalR3 antag: -3; CHT inh: -7.3*; CHT PAM: inactive; CHT inh conf: 62%*; HEK293 CHT ctr: inactive

What do the screens show for `Cc1ccc(-c2csc(NC(=O)c3cccc(C)c3)c2C(=O)O)cc1`?
NR2F2 inh: -26; NR2E3 ag-1: -1; NR2E3 ag-2: 42; GalR3 antag: -5; CHT inh: -7.7*; CHT PAM: inactive; CHT inh conf: 43%*; HEK293 CHT ctr: inactive

Results for CC(=O)c1cc(-c2cnn(Cc3ccccc3)c2)c(=O)n2c1CCC2 ?
NR2F2 inh: 1

What do the screens show for `O=[N+]([O-])c1cc(C(F)(F)F)cc([N+](=O)[O-])c1N1CCCNCC1`?
NR2F2 inh: 16; NR2E3 ag-1: 3; NR2E3 ag-2: -35; GalR3 antag: -6; CHT inh: -8.8*; CHT PAM: inactive; CHT inh conf: 16%*; HEK293 CHT ctr: inactive

How did N#Cc1ccc(/C=C2\CC3(OC(=O)c4ccc(F)cc4)CCCN2C3)cc1 (stereo not given) do in these assays?
NR2F2 inh: 5

Results for N=C1CCCN1CC(=O)c1ccc(Cl)cc1 ?
NR2F2 inh: -7; NR2E3 ag-1: -2; NR2E3 ag-2: -45; GalR3 antag: -3; CHT inh: -10*; CHT PAM: inactive; CHT inh conf: 9.8%*; HEK293 CHT ctr: inactive

What do the screens show for `CC(C)CS(=O)(=O)C1=NSC2=NC(=O)/C(=C\c3ccc(OC(=O)c4ccco4)cc3)C(=N)N21`?
NR2F2 inh: 5; NR2E3 ag-1: 1; NR2E3 ag-2: 11; GalR3 antag: -8; CHT inh: -6.9*; CHT PAM: inactive; CHT inh conf: 65%*; HEK293 CHT ctr: inactive

Results for CN(C)CCCNC(=O)C[C@@H]1CC[C@@H]2[C@H](COc3ccc(NC(=O)c4cccc(F)c4)cc3C(=O)N2C)O1 ?
NR2F2 inh: -21

Results for CC(C)Oc1ccc(-c2csc(N3CCC(C(N)=O)CC3)n2)cc1 ?
NR2F2 inh: -10

How did CCCCN(C)C(=O)c1ccc2c(c1)NC(=O)C(C)(C)O2 do in these assays?
NR2F2 inh: -17

Results for Cc1ccc(NC(=O)C2CC(=O)N(Cc3ccccc3)C2)cc1S(=O)(=O)N1CCCCCC1 (stereo not given) ?
NR2F2 inh: 31; NR2E3 ag-1: 2; NR2E3 ag-2: 16; GalR3 antag: -2; CHT inh: inactive; CHT PAM: inactive

Results for Cc1nc2sc3c(c2c(=O)o1)CC(C)(C)OC3 ?
NR2F2 inh: -8; NR2E3 ag-1: 1; NR2E3 ag-2: 4; GalR3 antag: -1; CHT inh: inactive; CHT PAM: inactive

What do the screens show for `COCCCN=C1NN=C(c2cc(C)n(-c3ccccc3F)c2C)CS1`?
NR2F2 inh: 5; NR2E3 ag-1: -2; NR2E3 ag-2: -41; GalR3 antag: -6; CHT inh: -6.5*; CHT PAM: inactive; CHT inh conf: 33%*; HEK293 CHT ctr: inactive

How did c1cn(C23CC4CC(CC(C4)C2)C3)cn1 do in these assays?
NR2F2 inh: 3; NR2E3 ag-1: 1; NR2E3 ag-2: 10; GalR3 antag: -1; CHT inh: -14*; CHT PAM: inactive; CHT inh conf: -3.7%*; HEK293 CHT ctr: inactive
